# Assay outcomes (PubChem)
# Only some compounds are listed: those with a hit (about 4.9% of all), similar ones and a draw of the others.
# STAT3 inh – IL-6 driven STAT3 reporter inhibitors, primary screen, U3A cells, luciferase, luminescence, MLSCN library; IL-6 STAT3-luciferase reporter; host cell line lacks STAT1; inhibition, % at 5.5 µM; 190,000 tested, 0.89% active; AID 862, 2007;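 active = inhibition above the mean inhibition across all screened compounds plus 3 SD, cut at about 44% in these data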;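 also: 0% = DMSO only wells and 100% = 100 µM nifuroxazide control wells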
# APP 5'UTR act – activators of APP 5'UTR luciferase reporter, primary screen, SH-SY5Y cells; AID 1276, 2008; SH-SY5Y APP 5'UTR luciferase reporter, luminescence; zero percent = DMSO vehicle wells; activation, % at 2 µM; 190,000 tested, 1% active;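 active = activation above a set limit, based on mean plus 3 SD of controls, cut at about 140% in these data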
# NF-kB neuron act – activators of NF-kB expression in neurons, primary screen, cell-based, HTS. human neuronal cells, NF-kB reporter expression; active compounds read high. fold change at 12.5 µM. 190,000 tested, 1.6% active; in the data active = fold change above about 3.3
# STAT3 activator – IL-6 driven STAT3 reporter potentiators, primary screen, U3A cells, luciferase, luminescence, MLSCN library; IL-6 STAT3-luciferase reporter; 100% = signal with IL-6 EC80 alone; activation (% of control), % at 5.6 µM; 190,000 tested, 0.91% active; AID 871, 2007;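 active = activation above the screen-wide mean of compound activation plus 3 SD, cut at about 130% in these data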;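 also: 0% = background luminescence of wells with medium and substrate only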
#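 Assay system – human STAT1-deficient U3A cells with stable STAT3-luciferase reporter · Also added – IL-6 (33 ng/mL) · Schedule – compound 1 h, then IL-6 6 h at 37 °C · Technique – reporter luminescence signal · Evaluation – % activation versus median of IL-6-stimulated wells · Benchmarks – IL-6-only wells as 100% reference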
# STAT1 activator – STAT1 signaling activators, primary screen, cell-based, HTS, luciferase reporter; NIH 3T3 STAT1-luciferase reporter, IFN-gamma, luminescence; 100% = IFN-gamma alone, no compound; 200,000 tested, 2.6% active; activation (% of control), % at 5.5 µM;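 active = activation above the screen-wide mean activation plus 3 SD, cut at about 130% in these data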;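 also: raw ratio to IFN-gamma control signal so 100% means no change and 0% no light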
# STAT1 inh – STAT1 signaling inhibitors, primary screen, cell-based, HTS, luciferase reporter; NIH 3T3 STAT1-luciferase reporter, IFN-gamma, luminescence; inhibition, % at 5.5 µM; 200,000 tested, 0.35% active; AID 920, 2007;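 active = inhibition above a set limit, the mean inhibition across all tested compounds plus 3 SD, cut at about 34% in these data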;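 also: 0% = IFN-gamma with DMSO and 100% = IFN-gamma with 300 µM nifuroxazide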
# Numbers without * were called inactive; . = no result shown.
SMILES,STAT3 inh,APP 5'UTR act,NF-kB neuron act,STAT3 activator,STAT1 activator,STAT1 inh
c1ccc(-c2ccc(-c3cnc4n3CCCCC4)cc2)cc1,12,30,1.8,90,114,-18
CN(C)C(=O)COc1ncnc2scc(-c3ccc(F)cc3)c12,10,8,1,101,99,-1
Cc1ccc(C2=NN3C(C2)c2ccccc2OC32C(=O)Nc3ccccc32)cc1 (configuration not stated),-32,204*,8.7*,132,107,-8
Cc1ccsc1C(=O)N1CCCC(CCC(=O)N2CCN(c3ccccn3)CC2)C1 (configuration not stated),9,5,1,96,94,4
COc1ccc(NC(=O)c2nc3nccc(C)n3n2)cn1,10,7,1.5,97,105,-5
O=C1CCCC2=C1C(c1ccc(O)cc1)c1c(ccc3ccccc13)N2 (configuration not stated),-6,202*,0.89,107,100,-1
N#Cc1cnc2sc3ccccc3n2c1=N,4,-7,3.2,104,130*,-33
O=C1/C(=C\c2ccco2)CCC/C1=C\c1ccco1,-7,101,5.9*,104,123,-26
COC(=O)Cc1csc(Nc2ccccc2Cl)n1,13,56,1.8,88,112,-13
Cc1ccccc1CSc1nnc(C)n1N,-6,-15,1.4,108,101,-1
Nc1nc(CCOc2ccc(F)cc2)cs1,5,30,1.8,102,141*,-48
O=C(O/N=C/c1ccc2c(c1)OCO2)c1ccccc1Cl,4,7,3.7*,98,103,-4
CCc1cccc(Nc2cnn(C34C[C@@H]5C[C@@H](CC(CC(=O)O)(C5)C3)C4)c(=O)c2Cl)c1,-10,3,1.2,109,138*,-42
COc1ccc(N/C=C/C(=O)c2ccc(Cl)cc2)cc1,-4,152*,1,104,140*,-45
N#Cc1c(NC(=O)c2cnccn2)sc2c1CCCC2,-4,51,0.93,103,140*,-45
Cc1ccc(/C(N)=N/OC(=O)CCc2ccccc2)cc1,7,45,2,104,121,-24
Cc1cc(Cl)ccc1Nc1ncccc1C(N)=O,-3,41,2.1,105,130*,-34
COc1ccc(/C=N/Nc2nnc(-c3ncc[nH]3)c3ccccc23)cc1,33,65,0.94,74,142*,-47
CC(C)Oc1ccc(N2CC(C(=O)Nc3ccc4c(c3)OCO4)CC2=O)cc1 (configuration not stated),9,2,1.2,99,95,6
COC(=O)CCCn1c(C)cc(C(=O)CCl)c1C,14,-15,3.6*,93,86,14
COc1cc(C(=O)Nc2ccc(N(C)C)cc2)c([N+](=O)[O-])cc1OC,6,53,.,100,146*,-49
O=S(=O)(Cc1cc(-c2ccccc2Cl)no1)c1ccccc1,1,68,0.98,103,132*,-39
CCCc1nn(C)c(C(=O)Nc2ccc(C)c(C)c2)c1Cl,0,38,1.3,102,130*,-33
C/C(=N\NC(=O)c1nn(C)cc1Br)c1cccc(NC(=O)C(C)(C)C)c1,-4,35,1.3,103,102,-2
O=C(CNC1CCCCC1)NN=C(c1ccccc1)c1ccccc1,8,-3,1.1,94,86,14
SMILES,STAT3 inh,APP 5'UTR act,NF-kB neuron act,STAT3 activator,STAT1 activator,STAT1 inh
c1ccc(N2CCN(c3nc4cc5c(cc4s3)OCO5)CC2)cc1,41,80,3.8*,66,146*,-50
COc1cccc(C(=O)Nc2ccc(C(F)(F)F)n(C)c2=O)c1,22,136*,1.3,84,123,-25
O=C(c1ccc(F)cc1)c1ccc(N2CCCC2)cc1,4,57,1.8,102,138*,-41
Cc1cc(NC(=O)CSc2nnc(C(C)N(C)C)n2-c2ccc(F)cc2)no1 (configuration not stated),0,12,1.4,102,102,-3
CC(=O)Nc1sc2c(c1C#N)CCCCC2,4,9,1.4,99,105,-5
O=C(/C=C/c1cccs1)Nc1nccs1,22,122,2.1,85,134*,-37
